Laboratory results published in ChEMBL document CHEMBL1122777, “Effect of tellurium position on the myocardial uptake of radioiodinated 18-iodotellura-17-octadecenoic acid analogues” (1984).

Assays:
[1] = Ratio of heart to liver uptake after 120 min was determined in female Fischer rats after [125I]-labeled compound complexed with bovine serum albumin was injected intravenously; assay type: functional
Procedure, shortened: (§1)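 Female Fischer 344 rats (food and water ad libitum) given the 125I-labelled fatty acid in 6% bovine albumin with 10% final ethanol, filtered, 0.5 mL into a lateral tail vein under ether anaesthesia. Four rats per time point. Tissue activity expressed as % injected dose/g against assayed injectate standards. Mean heart/tissue ratios were calculated from mean %ID/g values.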

Rattus norvegicus [2] = assay: Blood uptake after 5 min was determined in female Fischer rats after [125I]-labeled compound complexed with bovine serum albumin was injected intravenously; assay type: functional
Procedure, shortened: (§2)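 Female Fischer 344 rats (fed ad libitum) under ether anaesthesia received the ¹²⁵I fatty acid in a lateral tail vein. Dose was ~3.8–4.8 μCi per rat (sp act ~125–240 mCi/mmol), given in 0.5 mL 6% bovine albumin (final ethanol 10%) after filtration. Four rats per time point were used. Tissue radioactivity is % injected dose/g, mean with range, calculated against standards of the injected solution.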

Rattus norvegicus [3] = assay: Heart uptake after 2 hr was determined in female Fischer rats after [125I]-labeled compound complexed with bovine serum albumin was injected intravenously; assay type: functional; procedure, shortened: as §2
Rattus norvegicus [4] = assay: Blood uptake after 60 min was determined in female Fischer rats after [125I]-labeled compound complexed with bovine serum albumin was injected intravenously; assay type: functional; procedure, shortened: as §2
[5] = Ratio of heart to liver uptake after 60 min was determined in female Fischer rats after [125I]-labeled compound complexed with bovine serum albumin was injected intravenously; assay type: functional; procedure, shortened: as §1
[6] = Ratio of heart to liver uptake after 5 min was determined in female Fischer rats after [125I]-labeled compound complexed with bovine serum albumin was injected intravenously; assay type: functional; procedure, shortened: as §1
Rattus norvegicus [7] = assay: Liver uptake after 5 min was determined in female Fischer rats after [125I]-labeled compound complexed with bovine serum albumin was injected intravenously; assay type: functional; procedure, shortened: as §2
Rattus norvegicus [8] = assay: Blood uptake after 2 hr was determined in female Fischer rats after [125I]-labeled compound complexed with bovine serum albumin was injected intravenously; assay type: functional; procedure, shortened: as §2
[9] = Ratio of heart to lungs uptake after 240 min was determined in female Fischer rats after [125I]-labeled compound complexed with bovine serum albumin was injected intravenously; assay type: functional; procedure, shortened: as §1
Rattus norvegicus [10] = assay: Lungs uptake after 4 hr was determined in female Fischer rats after [125I]-labeled compound complexed with bovine serum albumin was injected intravenously; assay type: functional; procedure, shortened: as §2
[11] = Ratio of heart to lungs uptake after 5 min was determined in female Fischer rats after [125I]-labeled compound complexed with bovine serum albumin was injected intravenously; assay type: functional; procedure, shortened: as §1
[12] = Ratio of heart to liver uptake after 240 min was determined in female Fischer rats after [125I]-labeled compound complexed with bovine serum albumin was injected intravenously; assay type: functional; procedure, shortened: as §1
[13] = Ratio of heart to kidneys uptake after 5 min was determined in female Fischer rats after [125I]-labeled compound complexed with bovine serum albumin was injected intravenously; assay type: functional, Heart/Kidney; procedure, shortened: as §1
[14] = Ratio of heart to blood uptake after 120 min was determined in female Fischer rats after [125I]-labeled compound complexed with bovine serum albumin was injected intravenously; assay type: functional; procedure, shortened: as §1
[15] = Ratio of heart to lungs uptake after 30 min was determined in female Fischer rats after [125I]-labeled compound complexed with bovine serum albumin was injected intravenously; assay type: functional; procedure, shortened: as §1
Rattus norvegicus [16] = assay: Lungs uptake after 60 min was determined in female Fischer rats after [125I]-labeled compound complexed with bovine serum albumin was injected intravenously; assay type: functional; procedure, shortened: as §2
[17] = Ratio of heart to kidneys uptake after 120 min was determined in female Fischer rats after [125I]-labeled compound complexed with bovine serum albumin was injected intravenously; assay type: functional, Heart/Kidney; procedure, shortened: as §1
Rattus norvegicus [18] = assay: Heart uptake after 60 min was determined in female Fischer rats after [125I]-labeled compound complexed with bovine serum albumin was injected intravenously; assay type: functional; procedure, shortened: as §2
Rattus norvegicus [19] = assay: Thyroid uptake after 60 min was determined in female Fischer rats after [125I]-labeled compound complexed with bovine serum albumin was injected intravenously; assay type: functional
Procedure, shortened: (§3)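 Female Fischer 344 rats with free access to food and water. The 125I-labelled fatty acid (~3.8–4.8 μCi; sp act. ~125–240 mCi/mmol) was complexed with 6% bovine serum albumin (10% final ethanol), filtered, and 0.5 mL was injected via a lateral tail vein under ether anaesthesia. Four rats per time point. Values are mean % injected dose/g, calculated against injectate standards. Thyroid weight was taken as 7.5 mg/100 g body weight.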

Rattus norvegicus [20] = assay: Thyroid uptake after 30 min was determined in female Fischer rats after [125I]-labeled compound complexed with bovine serum albumin was injected intravenously; assay type: functional; procedure, shortened: as §3
Rattus norvegicus [21] = assay: Blood uptake after 1 day was determined in female Fischer rats after [125I]-labeled compound complexed with bovine serum albumin was injected intravenously; assay type: functional; procedure, shortened: as §2
[22] = Ratio of heart to kidneys uptake after 60 min was determined in female Fischer rats after [125I]-labeled compound complexed with bovine serum albumin was injected intravenously; assay type: functional, Heart/Kidney; procedure, shortened: as §1
Rattus norvegicus [23] = assay: Liver uptake after 4 hr was determined in female Fischer rats after [125I]-labeled compound complexed with bovine serum albumin was injected intravenously; assay type: functional; procedure, shortened: as §2
[24] = Ratio of heart to lungs uptake after 120 min was determined in female Fischer rats after [125I]-labeled compound complexed with bovine serum albumin was injected intravenously; assay type: functional; procedure, shortened: as §1
Rattus norvegicus [25] = assay: Thyroid uptake after 3 days was determined in female Fischer rats after [125I]-labeled compound complexed with bovine serum albumin was injected intravenously; assay type: functional; procedure, shortened: as §3
Rattus norvegicus [26] = assay: Blood uptake after 4 hr was determined in female Fischer rats after [125I]-labeled compound complexed with bovine serum albumin was injected intravenously; assay type: functional; procedure, shortened: as §2
Rattus norvegicus [27] = assay: Heart uptake after 4 hr was determined in female Fischer rats after [125I]-labeled compound complexed with bovine serum albumin was injected intravenously; assay type: functional; procedure, shortened: as §2
Rattus norvegicus [28] = assay: Liver uptake after 2 hr was determined in female Fischer rats after [125I]-labeled compound complexed with bovine serum albumin was injected intravenously; assay type: functional; procedure, shortened: as §2
Rattus norvegicus [29] = assay: Heart uptake after 1 day was determined in female Fischer rats after [125I]-labeled compound complexed with bovine serum albumin was injected intravenously; assay type: functional; procedure, shortened: as §2
Rattus norvegicus [30] = assay: Thyroid uptake after 5 min was determined in female Fischer rats after [125I]-labeled compound complexed with bovine serum albumin was injected intravenously; assay type: functional; procedure, shortened: as §3
[31] = Ratio of heart to blood uptake after 5 min was determined in female Fischer rats after [125I]-labeled compound complexed with bovine serum albumin was injected intravenously; assay type: functional; procedure, shortened: as §1
[32] = Ratio of heart to blood uptake after 240 min was determined in female Fischer rats after [125I]-labeled compound complexed with bovine serum albumin was injected intravenously; assay type: functional; procedure, shortened: as §1
Rattus norvegicus [33] = assay: Thyroid uptake after 1 day was determined in female Fischer rats after [125I]-labeled compound complexed with bovine serum albumin was injected intravenously; assay type: functional; procedure, shortened: as §3
Rattus norvegicus [34] = assay: Lungs uptake after 30 min was determined in female Fischer rats after [125I]-labeled compound complexed with bovine serum albumin was injected intravenously; assay type: functional; procedure, shortened: as §2
Rattus norvegicus [35] = assay: Lungs uptake after 5 min was determined in female Fischer rats after [125I]-labeled compound complexed with bovine serum albumin was injected intravenously; assay type: functional; procedure, shortened: as §2
Rattus norvegicus [36] = assay: Heart uptake after 30 min was determined in female Fischer rats after [125I]-labeled compound complexed with bovine serum albumin was injected intravenously; assay type: functional; procedure, shortened: as §2
[37] = Ratio of heart to kidneys uptake after 240 min was determined in female Fischer rats after [125I]-labeled compound complexed with bovine serum albumin was injected intravenously; assay type: functional, Heart/Kidney; procedure, shortened: as §1
[38] = Ratio of heart to blood uptake after 60 min was determined in female Fischer rats after [125I]-labeled compound complexed with bovine serum albumin was injected intravenously; assay type: functional; procedure, shortened: as §1
[39] = Ratio of heart to lungs uptake after 60 min was determined in female Fischer rats after [125I]-labeled compound complexed with bovine serum albumin was injected intravenously; assay type: functional; procedure, shortened: as §1
[40] = Ratio of heart to blood uptake after 30 min was determined in female Fischer rats after [125I]-labeled compound complexed with bovine serum albumin was injected intravenously; assay type: functional; procedure, shortened: as §1
Rattus norvegicus [41] = assay: Thyroid uptake after 2 hr was determined in female Fischer rats after [125I]-labeled compound complexed with bovine serum albumin was injected intravenously; assay type: functional; procedure, shortened: as §3

## O=C(O)CCCCCCC[Te]CCCCCCC/C=C/I
[1]
  Ratio: 0.84
Rattus norvegicus [2]
  Injected dose/g: 0.23%
Rattus norvegicus [3]
  Injected dose/g: 3.9%
Rattus norvegicus [4]
  Injected dose/g: 0.36%
[5]
  Ratio: 1.06
[6]
  Ratio: 0.75
Rattus norvegicus [7]
  Injected dose/g: 6.41%
Rattus norvegicus [8]
  Injected dose/g: 0.44%
[9]
  Ratio: 2.9
Rattus norvegicus [10]
  Injected dose/g: 1.21%
[11]
  Ratio: 2.9
[12]
  Ratio: 0.93
[13]
  Ratio: 3.1
[14]
  Ratio: 9
[15]
  Ratio: 2.5
Rattus norvegicus [16]
  Injected dose/g: 1.57%
[17]
  Ratio: 3.1
Rattus norvegicus [18]
  Injected dose/g: 5.17%
Rattus norvegicus [19]
  Injected dose/g: 24.8%
Rattus norvegicus [20]
  Injected dose/g: 15%
Rattus norvegicus [21]
  Injected dose/g: 0.46%
[22]
  Ratio: 3.4
Rattus norvegicus [23]
  Injected dose/g: 3.76%
[24]
  Ratio: 2.7
Rattus norvegicus [25]
  Injected dose/g: 267%
Rattus norvegicus [26]
  Injected dose/g: 0.53%
Rattus norvegicus [27]
  Injected dose/g: 3.51%
Rattus norvegicus [28]
  Injected dose/g: 4.66%
Rattus norvegicus [29]
  Injected dose/g: 0.86%
Rattus norvegicus [30]
  Injected dose/g: 9.21%
[31]
  Ratio: 21
[32]
  Ratio: 4
Rattus norvegicus [33]
  Injected dose/g: 294%
Rattus norvegicus [34]
  Injected dose/g: 1.52%
Rattus norvegicus [35]
  Injected dose/g: 1.63%
Rattus norvegicus [36]
  Injected dose/g: 3.76%
[37]
  Ratio: 2.9
[38]
  Ratio: 14
[39]
  Ratio: 3.3
[40]
  Ratio: 8
Rattus norvegicus [41]
  Injected dose/g: 38.5%

## O=C(O)CCCCCCCCC[Te]CCCCC/C=C/I
[1]
  Ratio: 1.1
Rattus norvegicus [2]
  Injected dose/g: 0.45%
Rattus norvegicus [3]
  Injected dose/g: 3.8%
Rattus norvegicus [4]
  Injected dose/g: 0.67%
[5]
  Ratio: 0.7
[6]
  Ratio: 0.37
Rattus norvegicus [7]
  Injected dose/g: 8.33%
Rattus norvegicus [8]
  Injected dose/g: 0.81%
[9]
  Ratio: 1.5
Rattus norvegicus [10]
  Injected dose/g: 1.59%
[11]
  Ratio: 1.2
[12]
  Ratio: 0.97
[13]
  Ratio: 1.4
[14]
  Ratio: 5
[15]
  Ratio: 1.6
Rattus norvegicus [16]
  Injected dose/g: 2.07%
[17]
  Ratio: 2.5
Rattus norvegicus [18]
  Injected dose/g: 3.63%
Rattus norvegicus [19]
  Injected dose/g: 37%
Rattus norvegicus [20]
  Injected dose/g: 29%
Rattus norvegicus [21]
  Injected dose/g: 0.62%
[22]
  Ratio: 1
Rattus norvegicus [23]
  Injected dose/g: 2.52%
[24]
  Ratio: 1.9
Rattus norvegicus [25]
  Injected dose/g: 227%
Rattus norvegicus [26]
  Injected dose/g: 1.03%
Rattus norvegicus [27]
  Injected dose/g: 2.44%
Rattus norvegicus [28]
  Injected dose/g: 3.47%
Rattus norvegicus [29]
  Injected dose/g: 0.69%
Rattus norvegicus [30]
  Injected dose/g: 29%
[31]
  Ratio: 7
[32]
  Ratio: 2
Rattus norvegicus [33]
  Injected dose/g: 221%
Rattus norvegicus [34]
  Injected dose/g: 2.06%
Rattus norvegicus [35]
  Injected dose/g: 2.49%
Rattus norvegicus [36]
  Injected dose/g: 3.05%
[37]
  Ratio: 1.7
[38]
  Ratio: 5
[39]
  Ratio: 1.8
[40]
  Ratio: 5
Rattus norvegicus [41]
  Injected dose/g: 45%
